Each structure is given as a SMILES string. The source made the active and inactive calls. The calls are words filed in the database; no cut-off is given here.

Experimental findings from ChEMBL document CHEMBL4028902, “Azetidine and Piperidine Carbamates as Efficient, Covalent Inhibitors of Monoacylglycerol Lipase” (J Med Chem, 2017) are described below.

Data set [1] addresses T1, Monoglyceride lipase (Homo sapiens) (UniProt Q99685).
T1 sequence (whole entry): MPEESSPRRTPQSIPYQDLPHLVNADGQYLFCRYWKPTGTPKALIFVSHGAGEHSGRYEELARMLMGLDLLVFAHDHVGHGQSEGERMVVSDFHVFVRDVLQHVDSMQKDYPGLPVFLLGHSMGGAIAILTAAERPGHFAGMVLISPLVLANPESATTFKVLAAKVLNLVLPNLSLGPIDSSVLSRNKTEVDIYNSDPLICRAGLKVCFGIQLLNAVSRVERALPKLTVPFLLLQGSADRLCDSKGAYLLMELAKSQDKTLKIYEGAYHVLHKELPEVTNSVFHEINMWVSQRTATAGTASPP
Put plainly: Ratio of Kinact to Ki for human recombinant MAGL using 7-HCA as substrate after 60 mins by fluorescence assay. In outline:
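Run as the MAGL 7-HCA assay, but substrate added with no preincubation (T = 0), fluorescence read every minute at decreasing compound concentrations to give progress curves. kobs from each curve; kinact/KI from a plot of kobs against compound concentration.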

A short description of data set [2]: Lipophilicity, log D of the compound. Conditions: octanol/water. The data set is classed as physicochemical.
For data set [3], the target named is T2, Liver carboxylesterase 1 (Homo sapiens, UniProt P23141).
T2 sequence (P23141 whole entry): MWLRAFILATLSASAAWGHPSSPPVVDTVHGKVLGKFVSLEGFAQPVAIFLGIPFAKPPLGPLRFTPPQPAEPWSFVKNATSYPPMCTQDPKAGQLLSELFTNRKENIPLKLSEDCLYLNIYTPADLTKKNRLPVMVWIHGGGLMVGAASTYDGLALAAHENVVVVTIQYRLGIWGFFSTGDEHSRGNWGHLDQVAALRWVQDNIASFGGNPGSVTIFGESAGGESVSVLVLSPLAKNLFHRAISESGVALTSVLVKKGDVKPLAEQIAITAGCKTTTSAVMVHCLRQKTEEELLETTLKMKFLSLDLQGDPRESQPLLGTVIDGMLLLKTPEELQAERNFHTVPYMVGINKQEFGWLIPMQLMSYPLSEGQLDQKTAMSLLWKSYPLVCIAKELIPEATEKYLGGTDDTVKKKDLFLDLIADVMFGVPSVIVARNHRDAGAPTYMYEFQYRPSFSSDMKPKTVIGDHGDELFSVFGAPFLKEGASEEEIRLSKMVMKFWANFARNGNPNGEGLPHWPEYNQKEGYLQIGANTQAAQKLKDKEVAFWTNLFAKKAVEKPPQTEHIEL
The data set can be described thus: Inhibition of human CES1 at 1 to 10 uM relative to control.

The test system of data set [4] is Brain. The data set can be described thus: Unbound drug level in C57Bl6 mouse brain at 10 mg/kg, sc at 0.5 hrs. In kind it is ADME, organism-based. Conditions: in vivo. In outline: (§1)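 Subcutaneous dosing of C57Bl6 mice in DMSO/Cremophor/saline (5:5:90). Plasma (NaF/K2EDTA tubes) and cerebellum collected at 0.5–24 h, 3 mice per time point. Cerebellum diluted 1:4 (w/v) with water and homogenized; samples deproteinated with methanol/acetonitrile plus internal standard, then HPLC-MS/MS. LLOQ 1.0 ng/mL plasma, 0.5 ng/mL brain homogenate. PK parameters by noncompartmental analysis.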

Data set [5] has as its system Mus musculus. Put plainly: Time required for unbound brain concentration to reach above in vitro IC50 for recombinant human MAGL in C57Bl6 mouse at 10 mg/kg, sc. An outline of the steps:
as §1

Data set [6] deals with Mus musculus. The data set can be described thus: In vivo inhibition of MAGL in C57Bl6 mouse assessed as increase in 2-AG levels in brain at 1 mg/kg, sc measured at 0.5 hrs by LC-MS/MS method relative to control. The data set is classed as functional. An outline of the steps:
(§2)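 C57Bl6 mice, 7 weeks old, 4 per cage, food and water ad libitum, dosed subcutaneously in DMSO/Cremophor/saline (5:5:90, v/v/v). Brains taken after isoflurane, cardiac puncture and cervical dislocation at 0.5, 1, 2, 4, 8, 12 and 24 h (3 mice per time point); vehicle group at 1 h. Frozen in liquid nitrogen, homogenized in 3 volumes PMSF/NH4OAc buffer pH 2.0, d5-2-AG internal standard, ACN extraction, LC-MS/MS (positive ESI, SRM).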

Data set [7] concerns Mus musculus. Put plainly: In vivo inhibition of MAGL in C57Bl6 mouse assessed as increase in 2-AG levels in brain at 1 mg/kg, sc measured after 1 to 24 hrs by LC-MS/MS method. The data set is classed as functional, organism-based. In outline: as §2
For data set [8], the target named is T1, Monoglyceride lipase (Homo sapiens). The data set can be described thus: Inhibition of MAGL in human brain vascular pericytes. The data set is classed as cell-based. An outline of the steps: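 Human brain vascular pericytes grown in DMEM/F12 with 5% heat-inactivated FBS and pericyte growth supplement, then given alkyne-tagged probe (1000× DMSO stock) in medium for 1 h at 37 °C. Pellets lysed in PBS/0.25% SDS, proteome normalized to 1.0 mg/mL, Cu-catalyzed click with TAMRA azide, SDS-PAGE in-gel fluorescence. Two MAGL bands averaged; two biological replicates fitted to a dose–response curve.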

The target of data set [9] is T3, CES1 (liver carboxylesterase 1) (Homo sapiens, UniProt P23141).
T3 sequence (P23141 whole entry): T2 sequence (P23141 whole entry)
The data set can be described thus: Inhibition of human CES1 at 10 uM relative to control.

For data set [10], the system named is Mus musculus. The data set can be described thus: In vivo inhibition of MAGL in C57Bl6 mouse assessed as increase in 2-AG levels in brain at 1 mg/kg, sc measured at 2 hrs by LC-MS/MS method. The data set is classed as functional, organism-based. In outline: as §2
In data set [11] the target is T4, Platelet-activating factor acetylhydrolase (Homo sapiens) (UniProt Q13093).
T4 sequence (whole entry): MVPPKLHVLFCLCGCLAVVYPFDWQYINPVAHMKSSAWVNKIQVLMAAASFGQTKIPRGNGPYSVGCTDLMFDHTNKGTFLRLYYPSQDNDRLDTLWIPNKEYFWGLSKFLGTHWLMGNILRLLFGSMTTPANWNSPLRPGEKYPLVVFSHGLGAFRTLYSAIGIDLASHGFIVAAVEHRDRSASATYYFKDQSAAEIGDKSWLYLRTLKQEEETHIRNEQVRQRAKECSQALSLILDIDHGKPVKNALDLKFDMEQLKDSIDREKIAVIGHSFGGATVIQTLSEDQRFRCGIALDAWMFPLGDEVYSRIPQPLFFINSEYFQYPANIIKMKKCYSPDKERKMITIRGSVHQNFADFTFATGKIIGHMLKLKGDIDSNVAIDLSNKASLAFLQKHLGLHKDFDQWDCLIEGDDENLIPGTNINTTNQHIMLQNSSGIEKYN
Particulars: 10 uM.

Regarding `O=C(OC(C(F)(F)F)C(F)(F)F)N1CC(c2ccn(-c3ccccc3)n2)C1`, the Ratio in [1] was 1.14e+06 M⁻¹ s⁻¹. The logD (in general, the decadic logarithm of the distribution of all forms, ionised or not, between an organic phase and buffer at a given pH) in data set [2] came out at 4.3. For the same molecule, in data set [3], the “inhibition (INH)” value is on record as > 70%. Also, the “Drug uptake(free)” value in [4] was found to be 2 nM. For the same molecule, the Time in data set [5] amounted to 8 h. The “fold change (FC)” value in [6] is listed as 3. The inhibition (commonly the percentage by which the read-out fell short of the control) in [7] was “inactive”. In addition, the inhibition entry in [8] was “Active”.
For the molecule `O=C(OC(C(F)(F)F)C(F)(F)F)N1CCC(c2ccn(-c3ccccc3)n2)CC1`, the inhibition at 10 µM in data set [9] is > 70%. Further, the inhibition entry in data set [10] was “Active”. Also, the inhibition in data set [11] was > 70%.
